According to ChEMBL document CHEMBL4325921, “Potent Triazolopyridine Myeloperoxidase Inhibitors” (ACS Med Chem Lett, 2018):
One block for each compound: values may come before it. Active and inactive are the calls of the source. The calls are words filed in the database; no cut-off is given here.

Key:
[1] = target: T1, Myeloperoxidase (Homo sapiens, UniProt P05164); experiment: Inhibition of human PMN leukocytes MPO peroxidation activity using H2O2 as substrate preincubated for 10 mins followed by H2O2 addition and measured for 15 mins by amplex red reagent based assay
T1 sequence (P05164 whole entry): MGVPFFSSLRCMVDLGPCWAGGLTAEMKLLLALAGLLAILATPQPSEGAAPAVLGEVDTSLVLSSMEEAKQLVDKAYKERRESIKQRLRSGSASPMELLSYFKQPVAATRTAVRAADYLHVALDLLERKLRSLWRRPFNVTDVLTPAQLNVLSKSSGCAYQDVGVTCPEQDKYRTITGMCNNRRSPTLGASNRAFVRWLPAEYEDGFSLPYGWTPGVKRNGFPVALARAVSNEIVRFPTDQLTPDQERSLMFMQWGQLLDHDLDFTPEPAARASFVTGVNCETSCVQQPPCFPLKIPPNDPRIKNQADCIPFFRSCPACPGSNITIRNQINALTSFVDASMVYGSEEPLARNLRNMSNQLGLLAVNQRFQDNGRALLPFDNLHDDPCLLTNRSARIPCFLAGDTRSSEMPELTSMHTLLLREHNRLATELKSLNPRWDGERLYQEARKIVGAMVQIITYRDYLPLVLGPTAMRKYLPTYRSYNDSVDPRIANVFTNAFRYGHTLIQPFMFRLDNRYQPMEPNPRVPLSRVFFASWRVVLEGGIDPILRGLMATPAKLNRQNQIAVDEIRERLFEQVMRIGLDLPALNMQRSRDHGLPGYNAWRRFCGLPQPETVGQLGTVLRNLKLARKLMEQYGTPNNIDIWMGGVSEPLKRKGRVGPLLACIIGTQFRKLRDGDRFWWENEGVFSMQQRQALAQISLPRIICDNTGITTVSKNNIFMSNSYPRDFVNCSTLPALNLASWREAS

[2] = target: Cytochrome P450 3A4 (Homo sapiens, UniProt P08684); experiment: Inhibition of CYP3A4 (unknown origin); format: ADME
[3] = target: Lactoperoxidase (Homo sapiens, UniProt P22079); experiment: Inhibition of human LPO assessed as reduction in H2O2 catalyzed 3,5-iodo tyrosine formation from 3-iodotyrosine and potassium iodide preincubated for 10 mins followed by tyrosine/potassium bromide/H2O2 addition measured after 15 mins
[4] = AUC in mouse at 3 mg/kg, po after 8 hrs; format: ADME, organism-based; parameters: dose 3 mg/kg, time < 8 hr, route oral; conditions: in vivo
[5] = Cmax in mouse at 3 mg/kg, po; format: ADME, organism-based; parameters: dose 3 mg/kg, route oral; conditions: in vivo
[6] = target: T1, Myeloperoxidase; experiment: Inhibition of human PMN leukocytes MPO chlorination activity using H2O2 as substrate preincubated for 10 mins followed by H2O2 addition and measured for 15 mins in presence of NaCl by aminophenyl fluorescein based assay
[7] = Protein binding in human plasma; format: ADME, cell-free; conditions: read-out: PPB (converted)
[8] = system: Mus musculus; experiment: (§1) In vivo inhibition of PMA-stimulated MPO in human MPO transgenic mouse model of acute inflammation assessed as reduction in hypochlorous acid production in blood administered orally 20 mins prior to PMA stimulation and measured after 2 mins by luminol chemiluminescence assay; format: functional, organism-based
In short: (§2)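 Mice were dosed with test compound, then given PMA 20 minutes later to stimulate MPO through neutrophil degranulation. After 2 minutes, blood samples were treated with luminol. Chemiluminescence was read as MPO-dependent hypochlorous acid production.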

[9] = system: Mus musculus; experiment: as §1, with “blood at 10 mg/kg, po” for “blood”, “administered” for “administered orally”, “assay relative to control” for “assay”; format: functional; in short: as §2
[10] = Plasma concentration in human MPO transgenic mouse model of PMA-induced acute inflammation at 30 mg/kg, po; format: ADME, organism-based; conditions: in vivo
[11] = Protein binding in mouse plasma; format: ADME, cell-free; conditions: read-out: PPB (converted)
[12] = system: Mus musculus; experiment: as §1, with “blood at 30 mg/kg, po” for “blood”, “administered” for “administered orally”, “assay relative to control” for “assay”; format: functional; in short: as §2
[13] = target: T2, Eosinophil peroxidase (Homo sapiens, UniProt P11678); experiment: Inhibition of human EPX bromination activity assessed as reduction in H2O2 catalyzed 3-bromo tyrosine formation from tyrosine and potassium bromide preincubated for 10 mins followed by tyrosine/potassium bromide/H2O2 addition measured after 15 mins by RP-UPLC analysis
T2 sequence (P11678 whole entry): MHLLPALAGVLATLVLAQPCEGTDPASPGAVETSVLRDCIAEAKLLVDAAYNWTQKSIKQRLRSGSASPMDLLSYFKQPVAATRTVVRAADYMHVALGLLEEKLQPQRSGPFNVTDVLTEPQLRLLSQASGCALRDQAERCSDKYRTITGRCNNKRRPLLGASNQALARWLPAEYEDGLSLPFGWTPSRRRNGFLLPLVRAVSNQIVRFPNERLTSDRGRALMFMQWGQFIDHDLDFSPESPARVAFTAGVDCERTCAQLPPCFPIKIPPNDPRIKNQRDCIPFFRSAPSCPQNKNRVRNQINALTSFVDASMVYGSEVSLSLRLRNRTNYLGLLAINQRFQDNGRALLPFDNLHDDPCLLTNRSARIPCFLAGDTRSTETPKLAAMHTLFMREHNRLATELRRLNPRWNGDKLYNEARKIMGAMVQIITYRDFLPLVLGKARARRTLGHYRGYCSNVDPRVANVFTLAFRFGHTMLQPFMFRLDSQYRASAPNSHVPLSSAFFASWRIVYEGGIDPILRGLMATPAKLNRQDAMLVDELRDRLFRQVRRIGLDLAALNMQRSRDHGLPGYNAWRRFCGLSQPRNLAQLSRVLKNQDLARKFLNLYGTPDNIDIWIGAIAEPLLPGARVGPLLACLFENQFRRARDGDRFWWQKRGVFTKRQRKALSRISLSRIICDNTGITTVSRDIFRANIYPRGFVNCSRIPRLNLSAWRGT

[14] = target: T3, Thyroid peroxidase (Homo sapiens, UniProt P07202); experiment: Inhibition of human TPO assessed as reduction in H2O2 catalyzed 3,5-iodo tyrosine formation from 3-iodotyrosine and potassium iodide preincubated for 10 mins followed by tyrosine/potassium bromide/H2O2 addition measured after 15 mins
T3 sequence (P07202 whole entry): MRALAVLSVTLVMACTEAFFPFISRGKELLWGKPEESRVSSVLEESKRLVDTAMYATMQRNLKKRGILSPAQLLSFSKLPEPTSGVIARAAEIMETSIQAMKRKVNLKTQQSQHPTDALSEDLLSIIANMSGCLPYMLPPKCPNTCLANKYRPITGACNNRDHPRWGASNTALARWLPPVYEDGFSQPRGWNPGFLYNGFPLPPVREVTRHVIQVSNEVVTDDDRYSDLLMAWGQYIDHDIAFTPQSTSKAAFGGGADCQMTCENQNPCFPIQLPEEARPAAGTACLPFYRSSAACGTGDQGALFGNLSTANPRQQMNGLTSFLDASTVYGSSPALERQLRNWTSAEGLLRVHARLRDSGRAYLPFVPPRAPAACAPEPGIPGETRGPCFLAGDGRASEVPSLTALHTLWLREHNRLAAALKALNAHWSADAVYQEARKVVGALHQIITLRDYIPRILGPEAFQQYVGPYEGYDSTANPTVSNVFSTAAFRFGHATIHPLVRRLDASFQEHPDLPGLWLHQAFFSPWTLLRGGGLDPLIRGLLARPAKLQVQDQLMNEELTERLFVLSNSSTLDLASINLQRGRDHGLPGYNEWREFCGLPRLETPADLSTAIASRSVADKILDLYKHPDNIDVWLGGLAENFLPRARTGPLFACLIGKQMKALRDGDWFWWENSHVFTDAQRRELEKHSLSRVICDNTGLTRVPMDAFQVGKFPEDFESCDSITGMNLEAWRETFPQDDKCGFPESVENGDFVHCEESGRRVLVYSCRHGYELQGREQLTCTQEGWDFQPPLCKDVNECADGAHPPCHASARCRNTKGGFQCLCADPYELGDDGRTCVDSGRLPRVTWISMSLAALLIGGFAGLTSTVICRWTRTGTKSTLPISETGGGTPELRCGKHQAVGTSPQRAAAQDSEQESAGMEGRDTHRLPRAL

[15] = Plasma concentration in human MPO transgenic mouse model of PMA-induced acute inflammation at 10 mg/kg, po; format: ADME, organism-based; conditions: in vivo
[16] = system: Mus musculus; experiment: In vivo inhibition of […] in mouse model of acute inflammation at 10 to 30 mg/kg, po; format: functional, organism-based
[17] = target: T4, Methylated-DNA--protein-cysteine methyltransferase (Homo sapiens, UniProt P16455); experiment: Inhibition of recombinant human N-terminal His-tagged MGMT (1 to 207 residues) expressed in Escherichia coli using O-6-benzylguanine as substrate after 30 mins by LC-MS analysis; conditions: 0.5 h
T4 sequence (P16455 whole entry): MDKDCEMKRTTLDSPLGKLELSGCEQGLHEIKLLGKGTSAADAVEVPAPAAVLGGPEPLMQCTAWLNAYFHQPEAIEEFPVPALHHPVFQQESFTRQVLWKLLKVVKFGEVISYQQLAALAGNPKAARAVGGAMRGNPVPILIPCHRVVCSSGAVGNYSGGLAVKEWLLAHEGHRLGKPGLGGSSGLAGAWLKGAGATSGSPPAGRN

[18] = Half life in pH 1 solution; format: physicochemical

Cytochrome P450 3A4, sequence (P08684 whole entry): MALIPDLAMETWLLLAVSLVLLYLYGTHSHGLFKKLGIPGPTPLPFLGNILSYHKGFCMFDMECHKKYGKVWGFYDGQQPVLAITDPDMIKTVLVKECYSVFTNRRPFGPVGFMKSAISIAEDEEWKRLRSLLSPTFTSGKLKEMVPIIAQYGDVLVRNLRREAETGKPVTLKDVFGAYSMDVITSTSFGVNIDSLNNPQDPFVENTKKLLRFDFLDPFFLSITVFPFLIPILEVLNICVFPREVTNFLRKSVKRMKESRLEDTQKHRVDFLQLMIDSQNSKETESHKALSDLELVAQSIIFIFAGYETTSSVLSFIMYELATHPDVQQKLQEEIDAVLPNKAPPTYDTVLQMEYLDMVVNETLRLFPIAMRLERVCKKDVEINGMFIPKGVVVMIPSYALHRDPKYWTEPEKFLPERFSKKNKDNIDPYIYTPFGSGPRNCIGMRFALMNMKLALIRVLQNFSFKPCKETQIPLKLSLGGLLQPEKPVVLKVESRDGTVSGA
Lactoperoxidase, sequence (P22079 whole entry): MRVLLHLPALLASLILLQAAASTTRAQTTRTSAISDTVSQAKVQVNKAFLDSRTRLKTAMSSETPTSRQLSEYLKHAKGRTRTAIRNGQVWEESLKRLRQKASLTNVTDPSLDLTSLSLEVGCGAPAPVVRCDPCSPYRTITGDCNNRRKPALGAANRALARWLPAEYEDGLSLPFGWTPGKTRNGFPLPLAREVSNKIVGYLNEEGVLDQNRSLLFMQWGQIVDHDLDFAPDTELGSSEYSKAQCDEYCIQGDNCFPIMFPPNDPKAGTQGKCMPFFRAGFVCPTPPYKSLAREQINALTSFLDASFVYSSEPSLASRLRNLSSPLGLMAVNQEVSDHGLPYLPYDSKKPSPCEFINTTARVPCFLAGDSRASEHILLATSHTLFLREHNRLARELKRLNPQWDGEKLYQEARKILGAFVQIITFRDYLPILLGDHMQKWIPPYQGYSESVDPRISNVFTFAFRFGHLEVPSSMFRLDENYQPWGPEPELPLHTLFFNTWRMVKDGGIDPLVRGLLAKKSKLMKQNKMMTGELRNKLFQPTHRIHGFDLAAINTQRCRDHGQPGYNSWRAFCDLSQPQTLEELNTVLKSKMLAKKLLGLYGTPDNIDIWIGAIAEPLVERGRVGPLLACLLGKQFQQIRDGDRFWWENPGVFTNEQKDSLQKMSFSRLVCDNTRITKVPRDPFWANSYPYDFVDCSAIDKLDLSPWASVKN

IC50 [1]: 27 nM
IC50 [2]: 370 nM
SMILES: Cc1nn(-c2ccccc2)nc1COc1cc(N)nc2[nH]nnc12

IC50 [1]: 250 nM
SMILES: Nc1cc(OCc2nn(-c3ccccc3)nc2CO)c2nn[nH]c2n1

IC50 [1]: 21 nM
SMILES: Cn1ccc(-c2cccc(COc3cc(N)nc4[nH]nnc34)c2)n1

IC50 [1]: 30 nM
SMILES: Nc1cc(OCc2ccccc2F)c2nn[nH]c2n1

IC50 [1]: 26 nM
SMILES: Nc1cc(OCc2ccccc2Cl)c2nn[nH]c2n1

IC50 [1]: 290 nM
SMILES: Nc1cc(OCc2ncc(-c3ccccc3)o2)c2nn[nH]c2n1

IC50 [1]: 12 nM
SMILES: Nc1cc(OCc2nn(-c3ccccc3)nc2C(F)F)c2nn[nH]c2n1

IC50 [1]: 21 nM
SMILES: Nc1cc(OCc2cccc(-c3cccc(F)c3)c2)c2nn[nH]c2n1

IC50 [1]: 26 nM
SMILES: Nc1cc(OCc2ccccc2-n2cccn2)c2nn[nH]c2n1

IC50 [1]: 400 nM
SMILES: Nc1cc(OCc2cn(-c3ccccc3)nn2)c2nn[nH]c2n1

IC50 [1]: 78 nM
SMILES: Cn1cc(-c2cccc(COc3cc(N)nc4[nH]nnc34)c2)cn1

AUC at 8 h [4]: 11 µM·h
inhibition (INH) [17]: Active
IC50 [6]: 50 nM
IC50 [1]: 36 nM
half-life [18]: > 6000 min
SMILES: Nc1cc(OCc2ccccc2)c2nn[nH]c2n1

IC50 [1]: 160 nM
SMILES: Nc1cc(OCc2cccc(-c3ccccc3F)c2)c2nn[nH]c2n1

Second part, the compound before the results:

SMILES: Nc1cc(SCc2c(Cl)cccc2Cl)c2nn[nH]c2n1
IC50 [1]: 4.6 nM

SMILES: Nc1cc(OCc2cccc(Cl)c2)c2nn[nH]c2n1
IC50 [1]: 21 nM

SMILES: Nc1cc(OCc2c(Cl)cccc2Cl)c2nn[nH]c2n1
IC50 [1]: 6.7 nM

SMILES: Nc1cc(OCc2ccc(Cl)cc2)c2nn[nH]c2n1
IC50 [1]: 26 nM

SMILES: Nc1cc(SCc2ccccc2F)c2nn[nH]c2n1
IC50 [3]: > 8 µM
AUC at 8 h [4]: 18 µM·h
Cmax [5]: 17 µM
IC50 [6]: 6.8 nM
fraction unbound [7]: 0.02
inhibition [8]: Dose-dependent effect
IC50 [1]: 8.7 nM
inhibition in vivo at 10 mg/kg [9]: 50%
concentration [10]: 70 µM
fraction unbound [11]: 0.192
inhibition in vivo at 30 mg/kg [12]: 74%
IC50 [13]: 22 nM
IC50 [14]: 4 µM
concentration [15]: 21 µM
inhibition [16]: Active

SMILES: Nc1cc(SCc2nn(-c3ccccc3)nc2C(F)F)c2nn[nH]c2n1
IC50 [1]: 8.5 nM

SMILES: CS(=O)(=O)c1ccccc1COc1cc(N)nc2[nH]nnc12
IC50 [1]: 720 nM

SMILES: Cc1c(COc2cc(N)nc3[nH]nnc23)cccc1-c1cccc(F)c1
IC50 [1]: 23 nM

SMILES: Nc1nc(OCc2ccccc2)c2[nH]nnc2n1
IC50 [3]: > 100 µM
AUC at 8 h [4]: 22 µM·h
inhibition (INH) [17]: Active
Cmax [5]: 31 µM
IC50 [6]: 110 to 190 nM
fraction unbound [7]: 0.006
fraction unbound [11]: 0.127
half-life [18]: 168 min
IC50 [13]: 17 nM
IC50 [14]: 42 µM

SMILES: Cc1c(COc2cc(N)nc3[nH]nnc23)cccc1-c1ccn(C)n1
IC50 [1]: 26 nM
IC50 [2]: 1500 nM

SMILES: Nc1cc(OCc2cc(-c3cccc(F)c3)ccc2Cl)c2nn[nH]c2n1
IC50 [1]: 24 nM
IC50 [2]: 60 nM
